# Published values pooled from the literature.
# pEC50, pIC50: −log10 of the molar value.
# Organism: Leishmania infantum
# Effect on: parasite growth
SMILES,method,cells,time,notes,quantity,result
CCCCCCCCCCCCCCCCOP(=O)([O-])OCC[N+](C)(C)C,imaging,,,"intracellular, amastigote",pIC50,5.28
Fc1ccc(Nc2c(-c3cccnn3)nc3ccccn23)cc1,,,,"intracellular, amastigote",pIC50,4.46
"O=C(N[C@@H](CCc1ccccc1)C(=O)c1cc(-c2ccccc2)on1)[C@H](Cc1ccccc1)NC(=O)N1CCOCC1 (single isomer, unassigned)",,,,"intracellular, amastigote",pIC50,< 4.19
c1ccc(-c2nc3n(c2-c2ccc4cccnc4c2)CCC3)nc1,,,5 days,"intracellular, amastigote",pEC50,5.40
O=C(N[C@@H](Cc1ccccc1)C(=O)c1nc2ccccc2s1)[C@H](Cc1ccccc1)NC(=O)N1CCOCC1,,,,"intracellular, amastigote",pIC50,4.90
CCCCCCCCCCCCCCCCOP(=O)([O-])OCC[N+](C)(C)C,imaging,mouse Macrophage,5 days,"intracellular, amastigote",pEC50,5.08
Cc1ccc(-c2c(-c3ccccn3)nc3n2CCC3)cc1,,,5 days,"intracellular, amastigote",pEC50,6.30
O=C(N[C@@H](Cc1ccccc1)C(=O)c1nccs1)[C@H](Cc1ccccc1)NC(=O)N1CCOCC1,,,,"intracellular, amastigote",pIC50,< 4.19
CCCCCCCCCCCCCCCCC#CC(=O)O,,,52 h,promastigote,pIC50,4.30
